The source made the active and inactive calls. The calls are words filed in the database; no cut-off is given here.
Tests used:
RAW264.7 [1] = assay: Antiinflammatory activity against mouse RAW264.7 cells assessed as inhibition of LPS-induced NO production measured after 24 hrs by Griess assay; type: functional, cell-based; conditions: RAW264.7, 24 h
Outline: (§1)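 RAW 264.7 cells (1 × 10^5 cells/mL) are cultured 24 h, stimulated with LPS (100 ng/mL final), and treated with compounds from 100 μM downward for 24 h in DMEM with 10% FBS. Medium nitrite is measured by Griess reaction (sulfanilamide, naphthylethylenediamine, phosphoric acid, 10 min, room temperature, dark). Mean + SD from three independent experiments.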

RAW264.7 [2] = assay: Cytotoxicity against mouse RAW264.7 cells assessed as reduction in cell viability at 3 to 100 uM incubated for 24 hrs in presence of LPS by MTT assay; type: cell-based; conditions: raw264.7, 24 h, dose 3-100 µM
Outline: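 RAW 264.7 cells are seeded at 1.0 × 10^4 per well and incubated overnight. Compounds are added at concentrations from 100 μM downward, with or without LPS (100 ng/mL), for 24 h. MTT (0.5 mg/mL) is added for 4 h and the formazan is dissolved in DMSO for the read-out.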

RAW264.7 [3] = assay: Antiinflammatory activity against mouse RAW264.7 cells assessed as inhibition of LPS-induced NO production at 20 uM after 24 hrs by Griess assay; type: functional; outline: as §1
RAW264.7 [4] = assay: Antiinflammatory activity against mouse RAW264.7 cells assessed as inhibition of LPS-induced COX2 mRNA expression at 20 uM incubated for 8 hrs in presence of LPS by qRT-PCR analysis; type: functional, cell-based
Outline: (§2)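 RAW 264.7 cells are grown 12 h in six-well plates, then exposed to LPS (100 ng/ml) plus compound for 8 h. Reverse transcription is followed by SYBR Green qPCR with GAPDH as internal control. Relative expression is calculated by 2^-ΔΔCT versus the untreated control. Mean + SD from three independent experiments.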

RAW264.7 [5] = assay: Antiinflammatory activity against mouse RAW264.7 cells assessed as inhibition of LPS-induced COX2 mRNA expression incubated for 8 hrs in presence of LPS by qRT-PCR analysis; type: functional, cell-based; conditions: dose 0.31-20 µM; outline: as §2
RAW264.7 [6] = assay: Antiinflammatory activity against mouse RAW264.7 cells assessed as inhibition of LPS-induced MCP-1 mRNA expression at 20 uM in presence of LPS by qRT-PCR analysis; type: functional, cell-based; outline: as §2
RAW264.7 [7] = assay: Antiinflammatory activity against mouse RAW264.7 cells assessed as inhibition of LPS-induced IL-6 production measured after 24 hrs in presence of LPS by ELISA; type: functional, cell-based; conditions: dose 0.31-20 µM
Outline: (§3)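 RAW 264.7 cells are seeded at 2 × 10^5 per well, grown 12 h, and given 100 ng/mL LPS with compound at 0.31 to 20 μM for 24 h. Supernatant IL-1β and IL-6 are quantified by ELISA. Mean + SD, n = 3.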

RAW264.7 [8] = assay: Antiinflammatory activity against mouse RAW264.7 cells assessed as inhibition of LPS-induced IL-1 beta production measured after 24 hrs in presence of LPS by ELISA; type: functional, cell-based; conditions: dose 0.31-20 µM; outline: as §3
RAW264.7 [9] = assay: Antiinflammatory activity against mouse RAW264.7 cells assessed as decrease in LPS-induced NF-kappB mRNA expression in presence of LPS by qRT-PCR analysis; type: functional, cell-based; conditions: dose 0.31-20 µM; outline: as §2
RAW264.7 [10] = assay: Inhibition of PI3K/Akt signaling in mouse RAW264.7 cells assessed as inhibition of LPS-induced Akt phosphorylation by measuring increase in Akt level at 1.25 uM in presence of LPS by western blot analysis; type: cell-based
Outline: (§4)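 Lysates of LPS-stimulated RAW 264.7 cells (20–30 μg protein) are run on 10% SDS-PAGE, blotted, blocked with 5% milk, probed overnight at 4 °C (1:5,000), then detected with HRP secondary and ECL. Actin, GAPDH or H3 (nuclear fraction) serve as loading controls, with densitometry ratios. Blots are representative of three independent experiments; mean + SD (n = 3).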

RAW264.7 [11] = assay: Inhibition of PI3K/Akt signaling in mouse RAW264.7 cells assessed as inhibition of LPS-induced NFkappB p-p65 accumulation at 1.25 uM in presence of LPS by western blot analysis; type: cell-based; outline: as §4
RAW264.7 [12] = assay: Inhibition of PI3K/Akt signaling in mouse RAW264.7 cells assessed as inhibition of LPS-induced NFkappB p-p65 accumulation in presence of LPS by western blot analysis; type: cell-based; conditions: dose 0.31-20 µM; outline: as §4
Mus musculus [13] = assay: Antiinflammatory activity against DSS-induced colitis C57BL/6 mouse model assessed as attenuation of colon length shortening at 50 mg/kg, ip administered for 7 days; type: functional, organism-based; conditions: time 7.0 day
Outline: (§5)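 Male C57BL/6 mice, 6 weeks old, 5 per group, given 3.5% DSS in drinking solution with intraperitoneal drug in saline/castor oil/ethanol/DMSO (70:10:15:5) daily for 7 days. Colons are photographed after sacrifice by cervical dislocation for gross assessment.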

Mus musculus [14] = assay: Antiinflammatory activity against DSS-induced colitis C57BL/6 mouse model assessed as attenuation of colon length shortening at 25 mg/kg, ip administered for 7 days; type: functional, organism-based; conditions: time 7.0 day; outline: as §5
Mus musculus [15] = assay: Antiinflammatory activity against DSS-induced colitis C57BL/6 mouse model assessed as colon with intact structure with few inflammatory cells at 50 to 100 mg/kg, ip administered for 7 days by hematoxylin and eosin staining based microscopic analysis; type: functional, organism-based; conditions: dose 50-100 mg/kg, time 7.0 day
Outline: (§6)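 DSS colitis (3.5% DSS, male C57BL/6 mice, n=5 per group) with 7-day intraperitoneal dosing in saline/castor oil/ethanol/DMSO vehicle. Colons are fixed in formalin, paraffin-embedded and stained with H&E (viewed at 200X). Separately, sections undergo CD86 immunohistochemistry (citrate antigen retrieval, 3% H2O2 block, 1:200 primary and HRP secondary, hematoxylin counterstain) viewed at 400X.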

Mus musculus [16] = assay: Antiinflammatory activity against DSS-induced colitis C57BL/6 mouse assessed as decrease in IL-1beta level in colon at 50 mg/kg, ip administered for 7 days; type: functional, organism-based; conditions: time 7.0 day
Outline: (§7)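 Male C57BL/6 mice, 6 weeks old, 5 per group, given 3.5% DSS solution plus daily intraperitoneal drug (100 μL, in saline/castor oil/ethanol/DMSO 70:10:15:5) for 7 days. Colons collected after sacrifice. IL-1β is normalised per milligram of colonic protein. p-IκB-α and p-p65 in colonic protein are measured by Western blot. Bars give mean + SD.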

Mus musculus [17] = assay: Antiinflammatory activity against DSS-induced colitis C57BL/6 mouse assessed as decrease in IL-1beta level in colon at 25 mg/kg, ip administered for 7 days; type: functional, organism-based; conditions: time 7.0 day; outline: as §7
Mus musculus [18] = assay: Antiinflammatory activity against DSS-induced colitis C57BL/6 mouse assessed as decrease in p-p65 level in colon at 50 mg/kg, ip administered for 7 days by western blot analysis; type: functional, organism-based; conditions: time 7.0 day; outline: as §7
Mus musculus [19] = assay: Antiinflammatory activity against DSS-induced colitis C57BL/6 mouse assessed as decrease in p-IkB alpha level in colon at 25 mg/kg, ip administered for 7 days by western blot analysis; type: functional, organism-based; conditions: time 7.0 day; outline: as §7
Mus musculus [20] = assay: Antiinflammatory activity against DSS-induced colitis C57BL/6 mouse model assessed as reduction in scores of stool consistency and bleeding at 25 to 100 mg/kg, ip administered for 7 days by immunohistochemistry analysis; type: functional, organism-based; conditions: dose 25-100 mg/kg, time 7.0 day
Mus musculus [21] = assay: Antiinflammatory activity against DSS-induced colitis C57BL/6 mouse model assessed as dispersed CD86-positive cells in colon at 25 to 100 mg/kg, ip administered for 7 days by hematoxylin and eosin staining based microscopic analysis; type: functional, organism-based; conditions: dose 25-100 mg/kg, time 7.0 day; outline: as §6

Q: For `C[C@]12CC[C@H]3[C@@H](CC=C4C[C@@H](O)CC[C@@]43C)[C@@H]1CC[C@@H]2C(=O)n1ccnc1`, which IC50 (RAW264.7 [1]) is on record?
A: 6.67 µM

Q: And the Activity (RAW264.7 [2])?
A: Non-Toxic

Q: And the inhibition at 20 µM (RAW264.7 [3])?
A: 100%

Q: What about the Activity (RAW264.7 [4]) of the same compound?
A: Active

Q: And the Activity (RAW264.7 [5])?
A: Dose-Dependent Effect

Q: What about the Activity (RAW264.7 [6]) of the same compound?
A: Active

Q: What about the Activity (RAW264.7 [7]) of the same compound?
A: Dose-Dependent Effect

Q: What about the Activity (RAW264.7 [8]) of the same compound?
A: Dose-Dependent Effect

Q: What about the Activity (RAW264.7 [9]) of the same compound?
A: Dose-Dependent Effect

Q: What about the inhibition (RAW264.7 [10]) of the same compound?
A: Active

Q: And the inhibition (RAW264.7 [11])?
A: Active

Q: What about the inhibition (RAW264.7 [12]) of the same compound?
A: Dose-Dependent Effect

Q: And the Activity (Mus musculus [13])?
A: Active

Q: What about the Activity (Mus musculus [14]) of the same compound?
A: Active

Q: And the Activity (Mus musculus [15])?
A: Active

Q: What about the Activity (Mus musculus [16]) of the same compound?
A: Active

Q: What about the Activity (Mus musculus [17]) of the same compound?
A: Active

Q: What about the Activity (Mus musculus [18]) of the same compound?
A: Active

Q: And the Activity (Mus musculus [19])?
A: Active

Q: What about the Activity (Mus musculus [20]) of the same compound?
A: Active

Q: And the Activity (Mus musculus [21])?
A: Active

Reference: ChEMBL document CHEMBL4842317, “Discovery of novel 3-hydroxyandrosta-5,7-Diene-17-Carboxylic acid derivatives as anti-inflammatory bowel diseases (IBD) agents” (Eur J Med Chem, 2021)
